Measured values reported in ChEMBL document CHEMBL4196091 (Eur J Med Chem, 2018).
Activity calls are given as the source filed them. No cut-off for these calls is given here.

Experiments:
HT-29 [1] = assay: Antiproliferative activity against human HT-29 cells after 2 days by MTT assay; format: functional, cell-based; conditions: HT-29, 48 h
MCF7 = assay: Antiproliferative activity against human MCF7 cells after 2 days by MTT assay; format: functional, cell-based; conditions: MCF7, 48 h
A549 [2] = assay: Antiproliferative activity against human A549 cells after 2 days by MTT assay; format: functional, cell-based; conditions: A549, 48 h
HEK293 = assay: Antiproliferative activity against HEK293 cells after 2 days by MTT assay; format: ADME, cell-based; conditions: Homo sapiens, HEK293, 48 h
A549 [3] = assay: Cell cycle arrest in human A549 cells assessed as accumulation at sub-G0 phase at 50 nM after 24 hrs by propidium iodide staining based flow cytometry (reference value: 2 +/- 1%); format: functional
Summary of the method: (§1)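 A549 cells maintained in DMEM (1 g/L glucose, 2 mM glutamine, penicillin/streptomycin/amphotericin B, 10% FBS) and treated for 24 h. Cells were then fixed, RNase-treated and stained with propidium iodide. DNA content was measured by flow cytometry to give cell-cycle phase distribution, including a sub-G1 peak. Data are means (±SD) of two experiments.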

A549 [4] = assay: Cell cycle arrest in human A549 cells assessed as accumulation at G0/G1 phase at 50 nM after 24 hrs by propidium iodide staining based flow cytometry (reference value: 73 +/- 3%); format: functional; summary of the method: as §1
A549 [5] = assay: Cell cycle arrest in human A549 cells assessed as accumulation at S phase at 50 nM after 24 hrs by propidium iodide staining based flow cytometry (reference value: 15 +/- 6%); format: functional; summary of the method: as §1
A549 [6] = assay: Cell cycle arrest in human A549 cells assessed as accumulation at G2/M phase at 50 nM after 24 hrs by propidium iodide staining based flow cytometry (reference value: 11 +/- 4%); format: functional; summary of the method: as §1
A549 [7] = assay: Cell cycle arrest in human A549 cells assessed as accumulation at G2/M phase at 3 nM after 24 hrs by propidium iodide staining based flow cytometry; format: functional; summary of the method: as §1
A549 [8] = assay: Cell cycle arrest in human A549 cells assessed as accumulation at sub-G0 phase at 15 nM after 24 hrs by propidium iodide staining based flow cytometry (reference value: 2 +/- 1%); format: functional; summary of the method: as §1
A549 [9] = assay: Cell cycle arrest in human A549 cells assessed as accumulation at G0/G1 phase at 15 nM after 24 hrs by propidium iodide staining based flow cytometry (reference value: 73 +/- 3%); format: functional; summary of the method: as §1
A549 [10] = assay: Cell cycle arrest in human A549 cells assessed as accumulation at S phase at 15 nM after 24 hrs by propidium iodide staining based flow cytometry (reference value: 15 +/- 6%); format: functional; summary of the method: as §1
A549 [11] = assay: Cell cycle arrest in human A549 cells assessed as accumulation at G2/M phase at 15 nM after 24 hrs by propidium iodide staining based flow cytometry (reference value: 11 +/- 4%); format: functional; summary of the method: as §1
HT-29 [12] = assay: Downregulation of c-Myc gene expression in human HT-29 cells assessed as c-Myc mRNA level at […] after 48 hrs by RT-PCR method (reference value: 100%); format: functional
HT-29 [13] = assay: Downregulation of hTERT gene expression in human HT-29 cells assessed as hTERT mRNA level at […] after 48 hrs by RT-PCR method (reference value: 100%); format: functional
HT-29 [14] = assay: Downregulation of VEGF gene expression in human HT-29 cells assessed as VEGF mRNA level at […] after 48 hrs by RT-PCR method (reference value: 100%); format: functional
HT-29 [15] = assay: Inhibition of VEGF protein secretion in human HT-29 cells assessed as VEGF protein level at […] after 48 hrs by ELISA (reference value: 100%); format: functional; set-up: scale not given: the % may be the effect or the level left
A549 [16] = assay: Cell cycle arrest in human A549 cells assessed as accumulation at G2/M phase at antiproliferative IC50 after 24 hrs by propidium iodide staining based flow cytometry; format: functional
Summary of the method: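 A549 cells kept in DMEM (1 g/L glucose, 2 mM glutamine, antibiotics, amphotericin B, 10% FBS), treated 24 h with compound from 10 mM DMSO stock; fixed, RNase-treated, stained with propidium iodide, DNA content read by flow cytometry for phase distribution. Average (±SD) of two experiments.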

HT-29 [17] = assay: Downregulation of c-Myc gene expression in human HT-29 cells assessed as c-Myc mRNA level at 3 nM after 48 hrs by RT-PCR method (reference value: 100%); format: functional
Summary of the method: (§2)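 HT-29 cells (1.5 x 10^5 per well, six-well plate) seeded 24 h, then exposed 48 h with DMSO control; total RNA extracted, target mRNA quantified by TaqMan RT-qPCR, normalized to β-actin, expressed as percentage of control. At least three measurements; one-sample t-tests.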

HT-29 [18] = assay: Downregulation of hTERT gene expression in human HT-29 cells assessed as hTERT mRNA level at 3 nM after 48 hrs by RT-PCR method (reference value: 100%); format: functional; summary of the method: as §2
HT-29 [19] = assay: Downregulation of VEGF gene expression in human HT-29 cells assessed as VEGF mRNA level at 3 nM after 48 hrs by RT-PCR method (reference value: 100%); format: functional; summary of the method: as §2
HT-29 [20] = assay: Inhibition of VEGF protein secretion in human HT-29 cells assessed as VEGF protein level at 3 nM after 48 hrs by ELISA (reference value: 100%); format: functional; set-up: scale not given: the % may be the effect or the level left
Summary of the method: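 HT-29 cells (1.5 x 10^5 per well, six-well plate) seeded 24 h, then treated 48 h with DMSO control; secreted VEGF in culture supernatant measured by human VEGF ELISA kit, expressed as percentage of control. At least three measurements.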

A549 [21] = assay: Cell cycle arrest in human A549 cells assessed as accumulation at sub-G0 phase at 20 nM after 24 hrs by propidium iodide staining based flow cytometry (reference value: 2 +/- 1%); format: functional; summary of the method: as §1
A549 [22] = assay: Cell cycle arrest in human A549 cells assessed as accumulation at G0/G1 phase at 20 nM after 24 hrs by propidium iodide staining based flow cytometry (reference value: 73 +/- 3%); format: functional; summary of the method: as §1
A549 [23] = assay: Cell cycle arrest in human A549 cells assessed as accumulation at S phase at 20 nM after 24 hrs by propidium iodide staining based flow cytometry (reference value: 15 +/- 6%); format: functional; summary of the method: as §1
A549 [24] = assay: Cell cycle arrest in human A549 cells assessed as accumulation at G2/M phase at 20 nM after 24 hrs by propidium iodide staining based flow cytometry (reference value: 11 +/- 4%); format: functional; summary of the method: as §1
HT-29 [25] = assay: Downregulation of c-Myc gene expression in human HT-29 cells assessed as c-Myc mRNA level at 10 nM after 48 hrs by RT-PCR method (reference value: 100%); format: functional
Summary of the method: (§3)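 HT-29 cells were taken at 70–80% confluence and seeded at 1.5 x 10^5 per well. After 24 h they were exposed to compound for 48 h. Total RNA was isolated and TaqMan RT-qPCR run for VEGF-A, c-MYC and hTERT, normalized to β-actin. Expression is given as percent of DMSO control, with at least three measurements and one-sample t-tests.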

HT-29 [26] = assay: Downregulation of hTERT gene expression in human HT-29 cells assessed as hTERT mRNA level at 10 nM after 48 hrs by RT-PCR method (reference value: 100%); format: functional; summary of the method: as §3
HT-29 [27] = assay: Downregulation of VEGF gene expression in human HT-29 cells assessed as VEGF mRNA level at 10 nM after 48 hrs by RT-PCR method (reference value: 100%); format: functional; summary of the method: as §3
HT-29 [28] = assay: Inhibition of VEGF protein secretion in human HT-29 cells assessed as VEGF protein level at 10 nM after 48 hrs by ELISA (reference value: 100%); format: functional; set-up: scale not given: the % may be the effect or the level left

| IC50 (HT-29 [1]) | IC50 (MCF7) | IC50 (A549 [2]) | SMILES | IC50 (HEK293) | Activity (A549 [7]) | Activity (A549 [8]) | Activity (A549 [9]) | Activity (A549 [10]) | Activity (A549 [11]) | Activity (HT-29 [12]) | Activity (HT-29 [13]) | Activity (HT-29 [14]) | Activity (HT-29 [15]) | further results |
| --- | --- | --- | --- | --- | --- | --- | --- | --- | --- | --- | --- | --- | --- | --- |
| 8.7 nM | 9 nM | 19.4 nM | COc1cc2c(c(OC)c1OC)-c1ccc(OC)c(=O)cc1[C@@H](NC(=O)CC1CCCCC1)CC2 | 10.5 nM |  |  |  |  |  |  |  |  |  |  |
| 1.79 nM | 6.7 nM | 6.6 nM | COc1cc2c(c(OC)c1OC)-c1ccc(OC)c(=O)cc1[C@@H](NC(=O)c1ccc(Cl)cc1)CC2 | 10.1 nM | Active | 2% | 27% | 14% | 48% | 37% | 73% | 37% | 54% |  |
| 4.6 nM | 29 nM | 12.3 nM | COc1cc2c(c(OC)c1OC)-c1ccc(OC)c(=O)cc1[C@@H](NC(=O)CCl)CC2 | 4.56 nM |  | 2% | 22% | 20% | 55% |  |  |  |  | Activity (A549 [16]): Active; Activity (HT-29 [17]): 74%; Activity (HT-29 [18]): 66%; Activity (HT-29 [19]): 76%; Activity (HT-29 [20]): 100% |
| 1.8 nM | 3.4 nM | 3.1 nM | COc1cc2c(c(OC)c1OC)-c1ccc(OC)c(=O)cc1[C@@H](NC(=O)c1cccc(Cl)c1)CC2 | 3 nM | Active |  |  |  |  | 20% | 59% | 30% | 48% | Activity (A549 [21]): 6%; Activity (A549 [22]): 24%; Activity (A549 [23]): 15%; Activity (A549 [24]): 57% |
| 10 nM | 4.1 nM | 31 nM | COc1cc2c(c(OC)c1OC)-c1ccc(OC)c(=O)cc1[C@@H](NC(=O)CI)CC2 | 19 nM |  |  |  |  |  |  |  |  |  | Activity (HT-29 [25]): 42%; Activity (HT-29 [26]): 59%; Activity (HT-29 [27]): 42%; Activity (HT-29 [28]): 89% |
| 2.3 nM | 4.5 nM | 13 nM | COc1cc2c(c(OC)c1OC)-c1ccc(OC)c(=O)cc1[C@@H](NC(=O)c1ccccc1Cl)CC2 | 5.93 nM | Active | 3% | 11% | 26% | 55% | 38% | 54% | 32% | 54% |  |

| SMILES | IC50 (HT-29 [1]) | IC50 (MCF7) | IC50 (A549 [2]) | IC50 (HEK293) | Activity (A549 [7]) | Activity (A549 [8]) | Activity (A549 [9]) | Activity (A549 [10]) | Activity (A549 [11]) | Activity (HT-29 [12]) | Activity (HT-29 [13]) | Activity (HT-29 [14]) | Activity (HT-29 [15]) | further results |
| --- | --- | --- | --- | --- | --- | --- | --- | --- | --- | --- | --- | --- | --- | --- |
| COc1cc2c(c(OC)c1OC)-c1ccc(OC)c(=O)cc1[C@@H](NC(=O)c1ccccc1)CC2 | 8.1 nM | 5 nM | 10 nM | 13 nM |  |  |  |  |  |  |  |  |  | Activity (A549 [3]): 4%; Activity (A549 [4]): 29%; Activity (A549 [5]): 28%; Activity (A549 [6]): 40% |
